# From PubChem BioAssay
# Calls of active or inactive are those of the source. Cut-off read from the data, not from the text of the source, unless noted: active = inhibition above about 30%; inactive = the rest.
# Tests used:
# [1] = reducers of endogenous Her2 protein level, primary screen, SKBR3 breast tumor cells, AlphaScreen, ATP viability (AID 461;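 active = Her2 level under about 52% in both replicate screens, with viability over 70% of control, limit read from the data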;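 for Her2 level: lower value means less Her2 protein in the cells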;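 for viability: percent of carrier control wells set as 100% viability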); details: 18-24 h, measured here: SKBR3 viability, ATP luminescence, at 10 µM
# [2] = biological target: Receptor tyrosine-protein kinase erbB-2 (Homo sapiens) (UniProt P04626); assay: as above; details: 18-24 h, at 10 µM, stronger effect = lower value
# Sequence of Receptor tyrosine-protein kinase erbB-2 (Homo sapiens) (P04626 whole entry, looked up): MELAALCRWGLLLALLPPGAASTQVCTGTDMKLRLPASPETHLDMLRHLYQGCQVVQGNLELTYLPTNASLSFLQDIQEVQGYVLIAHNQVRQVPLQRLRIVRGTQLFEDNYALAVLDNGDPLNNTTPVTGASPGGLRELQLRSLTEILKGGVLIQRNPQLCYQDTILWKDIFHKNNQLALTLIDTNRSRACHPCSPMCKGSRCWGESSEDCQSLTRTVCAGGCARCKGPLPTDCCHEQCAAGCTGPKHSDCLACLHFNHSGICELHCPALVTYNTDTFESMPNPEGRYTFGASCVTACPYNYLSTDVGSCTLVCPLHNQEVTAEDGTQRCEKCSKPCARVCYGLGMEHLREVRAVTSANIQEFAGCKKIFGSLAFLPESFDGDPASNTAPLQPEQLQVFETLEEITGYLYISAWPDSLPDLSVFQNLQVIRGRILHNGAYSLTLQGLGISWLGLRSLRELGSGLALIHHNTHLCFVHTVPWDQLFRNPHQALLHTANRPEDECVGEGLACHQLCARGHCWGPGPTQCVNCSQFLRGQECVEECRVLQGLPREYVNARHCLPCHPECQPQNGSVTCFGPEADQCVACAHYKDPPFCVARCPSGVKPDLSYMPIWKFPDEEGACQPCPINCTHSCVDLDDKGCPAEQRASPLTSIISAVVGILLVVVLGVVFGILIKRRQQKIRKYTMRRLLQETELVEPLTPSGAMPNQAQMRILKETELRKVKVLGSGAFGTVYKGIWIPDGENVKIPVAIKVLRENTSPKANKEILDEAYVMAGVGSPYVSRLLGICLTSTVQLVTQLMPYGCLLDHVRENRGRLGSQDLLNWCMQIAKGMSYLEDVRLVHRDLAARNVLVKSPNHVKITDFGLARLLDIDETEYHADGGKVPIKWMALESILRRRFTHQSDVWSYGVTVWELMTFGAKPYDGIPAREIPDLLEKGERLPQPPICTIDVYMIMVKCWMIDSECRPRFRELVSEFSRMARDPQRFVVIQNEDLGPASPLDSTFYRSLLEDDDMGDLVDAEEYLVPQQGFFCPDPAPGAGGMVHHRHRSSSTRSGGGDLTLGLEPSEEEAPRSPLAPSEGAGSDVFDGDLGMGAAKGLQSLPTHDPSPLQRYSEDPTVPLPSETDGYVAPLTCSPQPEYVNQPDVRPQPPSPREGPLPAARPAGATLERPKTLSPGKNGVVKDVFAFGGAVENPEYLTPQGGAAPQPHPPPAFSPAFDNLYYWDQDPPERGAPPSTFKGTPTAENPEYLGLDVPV
# [3] = SK-BR-3 cell growth inhibitors, pilot screen, 24 h, human (AID 572;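 active = viability at or below 10% of carrier control in both of two separate runs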;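 note: compound exposure lasted between 18 and 24 h rather than exactly 24 h; 100% = carrier-treated control wells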); details: SK-BR-3 viability, CellTiter-Glo luminescence, at 10 µM, stronger effect = lower value
# [4] = HUVEC growth inhibition – cell-based, human, primary screen (AID 575;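 active = viability at or below 30% in both replicate assays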;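 note: 100% = median of untreated cell wells with 0.1% DMSO on each plate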); details: HUVEC proliferation, CellTiter-Glo luminescence, 72 h; at 10 µM; stronger effect = lower value
# How it was run: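 Assay system: primary human umbilical vein endothelial cells / Buffer or medium: endothelial basal medium with 2% FBS plus growth supplements / Compound dosing: one dose, 10 µM final, 0.1% DMSO / Timing: 72 h treatment at 37 °C / Signal: CTG luminescence / Benchmarks: 32 DMSO-only cell-control wells (high), 32 MePR drug-control wells (low) per plate / Plate: collagen-coated 384-well format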
# [5] = growth inhibitors of H69AR lung tumor, primary screen, human, duplicate replicates (AID 580;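 active = viability at or under a set limit in both replicates, limit being median viability minus 3 SD, cut at about 48% in these data, passing the limit was not always enough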;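 note: 100% = mean luminescence of untreated wells and 0% = no signal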); details: H69AR lung tumor cells viability, ATP luminescence, 72 h; at 10 µM; stronger effect = lower value
# [6] = reversal of MRP1-mediated doxorubicin resistance, pilot screen, H69AR cells, doxorubicin co-treatment (AID 601;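 active = viability loss from added drug above about 55%, and viability with drug at most 40%, in both replicates, limit read from the data, passing the limit was not always enough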); details: CellTiter-Glo, 72 h, at 10 µM; for differential viability (reversal): stronger effect = higher value
# [7] = 384-well plate pilot, post-Golgi transport modulator project, inhibition of yeast transport mutant growth (AID 636; in the data active = inhibition above about 31%); details: absorbance 615 nm, about 18 h, stronger effect = higher value
# [8] = growth suppression of yeast trafficking mutant, preliminary HTS, modulators of trafficking downstream of Golgi apparatus project, 1536-format plate, OD 615 nm (AID 637); details: yeast transport mutant growth, absorbance 615 nm, 18 h; stronger effect = higher value
# [9] = H69AR cells + 2 uM doxorubicin, measured here: viability with 2 uM doxorubicin, stronger effect = lower value
# [10] = H69AR cells, compound alone cytotoxicity
Compound,viability [1] [%],Her2 level [2],viability [3],viability [4],viability [5],differential viability (reversal) ([6]; H69AR cells + 2 uM doxorubicin),"viability [6, 9] [%]","viability [6, 10] [%]",inhibition [7],inhibition [8]
Cc1ccc2nc(SC(C)C(=O)N3CCCC3)[nH]c2c1 (stereo not given),87.5,108% (inactive),87.5% (inactive),91.4% (inactive),97.6% (inactive),6.04% (inactive),91.6,97.6,-0.92% (inactive),-6.35% (inactive)
Cc1cc(C(=O)CSCCCn2c(=O)[nH]c3ccccc32)c(C)n1C,105,98% (inactive),105% (inactive),110% (inactive),98.1% (inactive),9.45% (inactive),88.7,98.1,0.41% (inactive),-5.08% (inactive)
COC(=O)/C=c1\sc2ncnn2c1=O,95,97.5% (inactive),95% (inactive),72.5% (inactive),78.7% (inactive),-3.79% (inactive),82.5,78.7,1.62% (inactive),4.92% (inactive)
Fc1cccc2sc(Nc3nnc(-c4ccco4)o3)nc12,109,37% (active),109% (inactive),57.3% (inactive),41.2% (active),-21.4% (inactive),62.6,41.2,-0.4% (inactive),0% (inactive)
CC1(C)CC(=O)CC(C)(C)N1OC(=O)c1ccccn1,106,94% (inactive),106% (inactive),94% (inactive),102% (inactive),8.9% (inactive),93.6,102,-2.3% (inactive),5.74% (inactive)
COc1ccc(Cc2nnc3n2N=C(c2cc4ccccc4o2)CS3)cc1OC,77,79.5% (inactive),77% (inactive),64.4% (inactive),35% (active),-20% (inactive),55,35,-7.03% (inactive),-0.67% (inactive)
O=C(COc1ccc(S(=O)(=O)N2CCCC2)cc1Cl)NC1CC1,126,108% (inactive),126% (inactive),112% (inactive),101% (inactive),7.76% (inactive),93.2,101,-5.68% (inactive),3.67% (inactive)
CCC(C)NC(=O)CCNS(=O)(=O)c1ccc(Br)cc1 (stereo not given),95.5,73% (inactive),95.5% (inactive),99.2% (inactive),98.5% (inactive),2.66% (inactive),95.8,98.5,-4.74% (inactive),-1.67% (inactive)
COc1ccc(-c2c3c(=O)n(C)c(=O)n(C)c3cn2-c2cccc(OC)c2)cc1,105,97% (inactive),105% (inactive),95.9% (inactive),89.7% (inactive),-3.48% (inactive),93.2,89.7,0.39% (inactive),-6.03% (inactive)
COc1ccc(CCn2c(N)c(C#N)c3nc4ccccc4nc32)cc1OC,64,82.5% (inactive),64% (inactive),94.3% (inactive),90.4% (inactive),0.84% (inactive),89.6,90.4,-1.45% (inactive),7.87% (inactive)
Cc1nc(C)c2c(c1C(F)(F)F)-c1ccccc1C2(F)F,98,98% (inactive),98% (inactive),102% (inactive),105% (inactive),16.4% (inactive),88.9,105,-4.4% (inactive),-5.08% (inactive)
Cc1ccccc1-c1nc2ccccc2c(=O)n1C1CCS(=O)(=O)C1 (stereo not given),96.5,91.5% (inactive),96.5% (inactive),108% (inactive),90.3% (inactive),-9.98% (inactive),100,90.3,0.26% (inactive),0.97% (inactive)
O=S(=O)(NCC1CCCO1)c1ccc(S(=O)(=O)N2CCc3ccccc3C2)cc1 (stereo not given),90,93.5% (inactive),90% (inactive),94.9% (inactive),94.8% (inactive),5.08% (inactive),89.8,94.8,0.26% (inactive),2.42% (inactive)
CCNCc1cc2cc(C)ccc2[nH]c1=O,106,99% (inactive),106% (inactive),80.6% (inactive),82.7% (inactive),-7.93% (inactive),90.6,82.7,-8.78% (inactive),-7% (inactive)
CCn1c(CCNC(=O)c2cccs2)nnc1SCC(=O)c1ccc(OC)cc1,106,138% (inactive),106% (inactive),95.7% (inactive),97.4% (inactive),-5.32% (inactive),103,97.4,-1.71% (inactive),-0.33% (inactive)
CC1(C)OC(=O)N(c2cccnc2)C1(C)O (stereo not given),117,83% (inactive),117% (inactive),100% (inactive),91.5% (inactive),11.6% (inactive),80,91.5,-5.6% (inactive),3.02% (inactive)

Compound,viability [1] [%],Her2 level [2],viability [3],viability [4],viability [5],differential viability (reversal) ([6]; H69AR cells + 2 uM doxorubicin),"viability [6, 9] [%]","viability [6, 10] [%]",inhibition [7],inhibition [8]
OC(CN1CCCCC1)Cn1c(C(F)(F)F)nc2ccccc21 (stereo not given),85.5,103% (inactive),85.5% (inactive),105% (inactive),83.4% (inactive),-3.04% (inactive),86.4,83.4,0% (inactive),3.5% (inactive)
Cc1ccc(CNC(=O)C2CCN(S(=O)(=O)c3cccs3)CC2)o1,138,87% (inactive),138% (inactive),89.5% (inactive),81% (inactive),6.39% (inactive),74.6,81,-4.68% (inactive),4.76% (inactive)
O=S(=O)(Cc1ccccc1)N1CCN(Cc2ccccc2)CC1,84.5,109% (inactive),84.5% (inactive),87.3% (inactive),95.5% (inactive),15.5% (inactive),79.9,95.5,-0.13% (inactive),0.95% (inactive)
Cc1c(/C(O)=C2/C(=O)C(=O)N(CCN3CCOCC3)C2c2cccs2)cnn1-c1ccccc1 (stereo not given),88,114% (inactive),88% (inactive),116% (inactive),96.2% (inactive),1.22% (inactive),95,96.2,-0.79% (inactive),0.16% (inactive)
CCOC(=O)CSc1nc2ccccc2n1CC(=O)N1CCN(c2ccccc2)CC1,93.5,99.5% (inactive),93.5% (inactive),87.2% (inactive),89.9% (inactive),2.73% (inactive),87.1,89.9,-1.3% (inactive),-4.92% (inactive)
O=C1c2ccccc2C(=O)N1CCCn1nnc(-c2ccc(N3CCOCC3)cc2)n1,110,90.5% (inactive),110% (inactive),103% (inactive),95.9% (inactive),0.795% (inactive),95.1,95.9,-4.53% (inactive),-4.43% (inactive)
CC1CCc2cc(F)cc3c(O)c(C(=O)Nc4cnccn4)c(=O)n1c23 (stereo not given),97.5,82.5% (inactive),97.5% (inactive),99.9% (inactive),92.8% (inactive),-1.42% (inactive),94.2,92.8,-0.92% (inactive),4.52% (inactive)
CC(=O)NCc1cccc(CNC(C)=O)n1,84.5,82.5% (inactive),84.5% (inactive),88.4% (inactive),98% (inactive),7.96% (inactive),90.1,98,-6.8% (inactive),-6.67% (inactive)
COc1cccc(-n2c(CNc3ccc(F)cc3)nnc2SCC(N)=O)c1,115,82.5% (inactive),115% (inactive),101% (inactive),90.4% (inactive),8.77% (inactive),81.6,90.4,-4.67% (inactive),0.97% (inactive)
CCN1CCN(c2c(Cl)cccc2NC(=O)c2ccc3c(c2)OCCO3)CC1,80,84.5% (inactive),80% (inactive),95.2% (inactive),81.7% (inactive),1.33% (inactive),80.4,81.7,-5% (inactive),3% (inactive)
CCOC(=O)CSc1nc2ccccc2c(=O)n1NC(=O)c1ccccc1,120,78% (inactive),120% (inactive),86.6% (inactive),87.4% (inactive),7% (inactive),80.4,87.4,-3.29% (inactive),-1.75% (inactive)
CCN(CC)c1ccc2c(C)c(-c3ccc(N)cc3)c(=O)oc2c1,96.5,84.5% (inactive),96.5% (inactive),60.4% (inactive),61.8% (inactive),-9.77% (inactive),71.6,61.8,-7.33% (inactive),12.3% (inactive)
Cc1cc2c(cc(C(=O)OCC(=O)NCc3cccs3)n2C(C)C)o1,83,63.5% (inactive),83% (inactive),37.3% (inactive),21.7% (active),-30.4% (inactive),52.1,21.7,-6% (inactive),5.9% (inactive)
O=C(NCc1cccnc1)c1ccc(Cl)c(Cl)c1,89,75% (inactive),89% (inactive),95.2% (inactive),96.8% (inactive),9.16% (inactive),87.7,96.8,-1.33% (inactive),3.61% (inactive)
CC(C)Oc1cccc(-c2cc(C(=O)N3CCN(S(C)(=O)=O)CC3)c3ccccc3n2)c1,90.5,94% (inactive),90.5% (inactive),64% (inactive),65.7% (inactive),-9.72% (inactive),75.4,65.7,-1.84% (inactive),-6.03% (inactive)
Fc1cccc(-c2cc3nc4c(c(N5CCN(c6cnccn6)CC5)n3n2)CCCC4)c1,104,78% (inactive),104% (inactive),86.9% (inactive),89.2% (inactive),5.59% (inactive),83.6,89.2,-5.58% (inactive),0.16% (inactive)
